This note sets out measurements from ChEMBL document CHEMBL3525987, “Assessment of exposure of metabolites in preclinical species and humans at steady state from the single-dose radiolabeled absorption, distribution, metabolism, and excretion studies: a case study” (Drug Metab Dispos, 2012).

In general, Cmax refers to the maximum level reached in the sampled fluid or tissue.

In series [1] the test system is Canis familiaris. Briefly: Toxicity in beagle dog treated with [14C]lixivaptan at 10 mg/kg, po administered as single dose via gavage. Format: organism-based, Canis lupus familiaris. Also noted: dose 10 mg/kg, dosed compound name [14C]lixivaptan, route oral. The conditions noted are these: in vivo.
A short description of series [2]: Retention time of the compound by HPLC analysis. Format: physicochemical. Also noted: dosed compound name [14C]lixivaptan.
Series [3] has as its system Homo sapiens. Put plainly: Drug concentration at steady state in human treated with [14C]lixivaptan at 100 mg, po qd for 7 days by LC/MS/MS analysis. Format: ADME, organism-based. Also noted: dosed compound name Lixivaptan. The settings on record: in vivo, 168 h. An outline of the steps: (§1)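 Phase 1 human study with lixivaptan 100 mg orally once daily and blood taken on the final day. Parent and two abundant metabolites were quantified in plasma with a validated LC-MS/MS assay.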

The test system of series [4] is Homo sapiens. Briefly: Drug level in human plasma treated with [14C]lixivaptan at 100 mg, po administered as single dose measured after 12 hrs by liquid scintillation counting. Format: ADME, organism-based. The conditions noted are these: in vivo. Also noted: dosed compound name [14C]lixivaptan. An outline of the steps:
(§2)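 Healthy male volunteers fasted ≥10 h, given single oral 100 mg (200 µCi) [14C]drug as two 50-mg capsules with 250 ml water. Plasma (from ~50 ml blood) at 0.5, 2, 4, 8, 12, 24, 36 h, profiled per subject. Acetonitrile extraction, C18 radio-HPLC with 0.2% formic acid acetonitrile/water gradient, on-line radioactivity detection as % plasma radioactivity; ng-equiv/ml from % × total radioactivity.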

Series [5] has as its system Homo sapiens. Put plainly: Cmax in human treated with [14C]lixivaptan at 100 mg, po qd for 7 days. Also noted: dose 100 mg, route oral, dosed compound name [14C]lixivaptan. In kind it is ADME, organism-based. The conditions noted are these: in vivo, 168 h.
Series [6] has as its system Rattus norvegicus. Briefly: Toxicity in male Sprague-Dawley rat treated with [14C]lixivaptan at 10 mg/kg, po administered as single dose via gavage. More on the design: dose 10 mg/kg, dosed compound name [14C]lixivaptan, route oral. The settings on record: in vivo. In kind it is organism-based.
For series [7], the system named is Homo sapiens. Briefly: Drug level in human plasma treated with [14C]lixivaptan at 100 mg, po administered as single dose measured after 2 hrs by liquid scintillation counting. In kind it is ADME, organism-based. Also noted: dosed compound name [14C]lixivaptan. The settings on record: in vivo. In outline:
as §2

For series [8], the system named is Rattus norvegicus. Briefly: Toxicity in female Sprague-Dawley rat treated with [14C]lixivaptan at 10 mg/kg, po administered as single dose via gavage. In kind it is organism-based. More on the design: dose 10 mg/kg, dosed compound name [14C]lixivaptan, route oral. The settings on record: in vivo.
The subject of series [9] is Homo sapiens. Briefly: Drug level in human plasma treated with [14C]lixivaptan at 100 mg, po administered as single dose measured after 4 hrs by liquid scintillation counting. Also noted: dosed compound name [14C]lixivaptan. The settings on record: in vivo. In kind it is ADME, organism-based. In outline: as §2
In series [10] the test system is Homo sapiens. Put plainly: Drug level in human plasma treated with [14C]lixivaptan at 100 mg, po administered as single dose measured after 24 hrs by liquid scintillation counting. Format: ADME, organism-based. More on the design: dosed compound name [14C]lixivaptan. The conditions noted are these: in vivo. In outline: as §2
Series [11] has as its system Homo sapiens. Briefly: Drug level in human plasma treated with [14C]lixivaptan at 100 mg, po administered as single dose measured after 8 hrs by liquid scintillation counting. In kind it is ADME, organism-based. Also noted: dosed compound name [14C]lixivaptan. The conditions noted are these: in vivo. In outline: as §2
Series [12] concerns Homo sapiens. Briefly: AUC (0 to 24 hrs) in human treated with [14C]lixivaptan at 100 mg, po administered as single dose. Format: ADME, organism-based, Plasma. More on the design: time < 24 hr, dose 100 mg, route oral, dosed compound name [14C]lixivaptan. The settings on record: in vivo. An outline of the steps: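 Healthy young men fasted 10 h and took one oral dose of [14C]lixivaptan, 100 mg (200 µCi) as two capsules with water, eating 4 h later. Plasma from each subject at 0.5, 2, 4, 8, 12, 24 and 36 h was acetonitrile-extracted and profiled by C18 radio-HPLC (formic acid/acetonitrile gradient) with flow detection. Component concentrations were % of radioactivity × total plasma radioactivity, giving AUC0-24 in ng-equiv.h/ml.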

In series [13] the test system is Homo sapiens. Put plainly: Drug level in human plasma treated with [14C]lixivaptan at 100 mg, po administered as single dose measured after 36 hrs by liquid scintillation counting. In kind it is ADME, organism-based. The settings on record: in vivo. Also noted: dosed compound name [14C]lixivaptan. In outline: as §2
Series [14] concerns Homo sapiens. Put plainly: Drug level in human plasma treated with [14C]lixivaptan at 100 mg, po administered as single dose measured after 0.5 hrs by liquid scintillation counting. More on the design: dosed compound name [14C]lixivaptan. The conditions noted are these: in vivo. In kind it is ADME, organism-based. In outline:
as §2

Series [15] concerns Homo sapiens. Put plainly: AUC at steady state in human treated with [14C]lixivaptan at 100 mg, po qd for 7 days by LC/MS/MS analysis. In kind it is ADME, organism-based, Plasma. The settings on record: in vivo, 168 h. Also noted: dosed compound name Lixivaptan. In outline:
as §1

The test system of series [16] is Homo sapiens. Put plainly: AUC in human treated with [14C]lixivaptan at 100 mg, po qd for 7 days. Format: ADME, organism-based, Plasma. More on the design: dosed compound name [14C]lixivaptan. The settings on record: in vivo, 168 h.
The test system of series [17] is Rattus norvegicus. Put plainly: Drug level in male Sprague-Dawley rat plasma treated with [14C]lixivaptan at 10 mg/kg, po administered as single dose via gavage measured after 1 hr by liquid scintillation counting. In kind it is ADME, organism-based. More on the design: dose 10 mg/kg, dosed compound name [14C]lixivaptan, route oral. The conditions noted are these: in vivo. In outline:
(§3)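 Single oral gavage of [14C]drug (10 mg/kg, 10 ml/kg) as suspension in deionized water with pluronic F68, ~29.8 µCi/mg; SD rats fasted 18 h, fed 4 h post-dose. Blood by cardiac puncture under isoflurane, 3 rats/time/gender, into K2EDTA at 1, 8, 24 h; plasma extracted twice with 2 vol acetonitrile, radio-HPLC on C18 with flow radioactivity detection, expressed as % plasma radioactivity.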

In series [18] the test system is Canis familiaris. Briefly: Drug level in beagle dog plasma treated with [14C]lixivaptan at 10 mg/kg, po administered as single dose measured after 2 hrs by liquid scintillation counting. In kind it is ADME, organism-based, Canis lupus familiaris. Also noted: dose 10 mg/kg, dosed compound name [14C]lixivaptan, route oral. The settings on record: in vivo. In outline:
(§4)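 Four male beagles fasted 18 h were gavaged once with [14C]lixivaptan at 10 mg/kg (2 ml/kg). The 5.0 mg/ml suspension was in deionized water with pluronic F68 (1.04 µCi/mg). Jugular K2EDTA plasma was taken at 2, 8 and 24 h and extracted twice with 2 volumes of acetonitrile. Profiling used C18 radio-HPLC (ammonium formate/acetonitrile gradient) with on-line flow scintillation detection. Each peak is reported as percent of plasma radioactivity.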

The subject of series [19] is Canis familiaris. Briefly: Drug level in beagle dog plasma treated with [14C]lixivaptan at 10 mg/kg, po administered as single dose measured after 24 hrs by liquid scintillation counting. In kind it is ADME, organism-based, Canis lupus familiaris. The settings on record: in vivo. More on the design: dose 10 mg/kg, dosed compound name [14C]lixivaptan, route oral. An outline of the steps: as §4

Series [20] deals with Canis familiaris. Put plainly: Drug level in beagle dog plasma treated with [14C]lixivaptan at 10 mg/kg, po administered as single dose measured after 8 hrs by liquid scintillation counting. Format: ADME, organism-based, Canis lupus familiaris. Also noted: dose 10 mg/kg, dosed compound name [14C]lixivaptan, route oral. The conditions noted are these: in vivo. In outline: as §4

In series [21] the test system is Rattus norvegicus. Briefly: Drug level in female Sprague-Dawley rat plasma treated with [14C]lixivaptan at 10 mg/kg, po administered as single dose via gavage measured after 1 hr by liquid scintillation counting. Format: ADME, organism-based. Also noted: dose 10 mg/kg, dosed compound name [14C]lixivaptan, route oral. The settings on record: in vivo. An outline of the steps:
(§5)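 Sprague-Dawley rats (9/gender) were fasted 18 h and gavaged once with [14C]lixivaptan at 10 mg/kg (10 ml/kg), about 29.8 µCi/mg, suspended in deionized water with pluronic F68. Plasma came by cardiac puncture under isoflurane at 1, 8 and 24 h (3/gender/time) and was extracted twice with 2 volumes of acetonitrile. C18 radio-HPLC with a flow scintillation detector gave percent of plasma radioactivity per peak.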

Series [22] deals with Rattus norvegicus. Briefly: Drug level in female Sprague-Dawley rat plasma treated with [14C]lixivaptan at 10 mg/kg, po administered as single dose via gavage measured after 24 hrs by liquid scintillation counting. Also noted: dose 10 mg/kg, dosed compound name [14C]lixivaptan, route oral. In kind it is ADME, organism-based. The settings on record: in vivo. In outline:
as §5

The test system of series [23] is Rattus norvegicus. Put plainly: Drug level in female Sprague-Dawley rat plasma treated with [14C]lixivaptan at 10 mg/kg, po administered as single dose via gavage measured after 8 hrs by liquid scintillation counting. Format: ADME, organism-based. More on the design: dose 10 mg/kg, dosed compound name [14C]lixivaptan, route oral. The conditions noted are these: in vivo. In outline:
as §3

In the case of `Cc1ccc(F)cc1C(=O)Nc1ccc(C(=O)Nc2ccccc2Cn2cccc2C(=O)O)c(Cl)c1`, the Activity result in the series with Canis familiaris [1], in the series on Rattus norvegicus [6] and in the series with Rattus norvegicus [8] was “Non-toxic” each time. In [2], this compound displayed a Retention_time of 23.3 min. Besides, in the series with Homo sapiens [3], the Css was 0.454 µg/mL. Further, the Compound recovery worked out at 11.2% in the series with Homo sapiens [4]; 16.5% in the series with Homo sapiens [7]; 16.8% with Homo sapiens [9]; 11% in the series on Homo sapiens [10]; 12.2% with Homo sapiens [11]; 7.6% in the series with Homo sapiens [13]. This compound also yielded a Compound recovery in the series with Homo sapiens [14] of 4.1%. Moreover, the Cmax with Homo sapiens [5] came out at 0.29 µg/mL. Moreover, the AUC in the series on Homo sapiens [12] stood at 2680 ng.Eq.hr/ml; with Homo sapiens [16], 2.68 µg·h/mL. This compound also displayed an AUCss with Homo sapiens [15] of 3.04 µg·h/mL.
In the case of `Cc1ccc(F)cc1C(=O)Nc1ccc(C(=O)N2C=C3CCC(=O)N3Cc3ccccc32)c(Cl)c1`, in series [2], the Retention_time is on record as 20.2 min. In addition, the Compound recovery in the series with Homo sapiens [4] came to 2.1%; in the series with Homo sapiens [7], 1.5%; in the series with Homo sapiens [9] it was 2.5%; with Homo sapiens [10], 2.1%; in the series with Homo sapiens [11], 2.4%; in the series with Homo sapiens [14] it was 0.6%. Also, the AUC in the series with Homo sapiens [12] came to 268 ng.Eq.hr/ml.
Turning to `Cc1ccc(F)cc1C(=O)Nc1ccc(C(=O)N2CC3C=CC(=O)N3Cc3ccccc32)c(Cl)c1` (configuration not stated), the Activity entry with Canis familiaris [1], in the series on Rattus norvegicus [6] and in the series on Rattus norvegicus [8] was “Non-toxic” throughout. In addition, the Compound recovery in the series on Rattus norvegicus [17] amounted to 5.4%; in the series on Canis familiaris [18], 19.4%; with Canis familiaris [19] it was 3.9%; with Canis familiaris [20], 11.1%; in the series with Rattus norvegicus [21], 36.2%; with Rattus norvegicus [22], 2.6%. The same compound registered a Compound recovery in the series with Rattus norvegicus [23] of 25.2%.
Turning to `Cc1ccc(F)cc1C(=O)Nc1ccc(C(=O)N2Cc3cccn3C(O)c3ccccc32)c(Cl)c1` (configuration not stated), in series [2], the Retention_time is recorded as 25.2 min. Moreover, the Compound recovery in the series on Homo sapiens [4] was found to be 1.6%; with Homo sapiens [7] it was 2.2%; with Homo sapiens [9], 2.4%; in the series on Homo sapiens [10] it was 4.2%; in the series with Homo sapiens [11] it was 2.1%; in the series with Homo sapiens [13] it was 3.8%. The compound further registered a Compound recovery with Homo sapiens [14] of 2.7%.
